Converted amounts (≈) assume the structure as drawn.
What was measured:
Pseudomonas aeruginosa [1] = assay: Antibacterial activity against Pseudomonas aeruginosa 1145 infected in immunocompetent BALB/c mouse lung infection model assessed as log reduction in colony forming units at 40 mg/kg, iv bid administered at 2 hrs and 12 hrs post-infection measured 24 hrs post-drug treatment; type: functional
How it was run: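 Female BALB/c mice (18−20 g) received intranasal inoculum under light anesthesia. IV treatment at 2 and 12 h postinfection, six mice per group per dose. An untreated group was harvested at 2 h. Lungs were taken 24 h after treatment start, weighed, homogenized, diluted and plated on MacConkey medium overnight at 37 °C, 5% CO2. Read-out: CFU per gram lung.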

Pseudomonas aeruginosa [2] = assay: Antibacterial activity against Pseudomonas aeruginosa 1145 assessed as bacterial growth inhibition by susceptibility testing assay; type: functional
How it was run: (§1)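 Broth microdilution MIC per CLSI in 96-well plates; compound stocks prepared and serially diluted in sterile deionized water; cation-adjusted Mueller Hinton broth prepared fresh and held at 4 °C before testing, supplemented with lysed horse blood as appropriate; runs accepted when comparator antibiotics fell within QC ranges for appropriate ATCC quality control strains.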

Pseudomonas aeruginosa [3] = assay: Antibacterial activity against Pseudomonas aeruginosa 694 infected in iv dosed immunocompetent CD-1 mouse thigh infection model assessed as reduction in colony forming units administered twice daily at 2 hrs and 12 hrs post-infection measured 24 hrs post-drug treatment; type: functional, organism-based
How it was run: (§2)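 Thigh model: inoculum given intramuscularly into the right thigh on day 0. IV dosing with vehicle, test agent or comparator at 2 and 12 h postinfection. Untreated groups were harvested at 2 and 24 h. Thigh muscle was collected at 24 h postinfection, homogenized in PBS pH 7.4, diluted and plated on Brain Heart Infusion agar + 0.5% charcoal. Read-out: CFU per gram thigh.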

Pseudomonas aeruginosa [4] = assay: Antibacterial activity against Pseudomonas aeruginosa 694 infected in immunocompetent CD-1 mouse thigh infection model assessed as log reduction in colony forming units at 5 mg/kg, iv administered twice daily at 2 hrs and 12 hrs post-infection measured 24 hrs post-drug treatment (reference value: 1.8 log10CFU); type: functional; how it was run: as §2
Enterococcus faecium = assay: Antibacterial activity against tet(M) tetracycline-resistant Enterococcus faecium 404 assessed as bacterial growth inhibition by susceptibility testing assay; type: functional
Pseudomonas aeruginosa [5] = assay: Antibacterial activity against Pseudomonas aeruginosa 555 BAA-47 assessed as bacterial growth inhibition by susceptibility testing assay; type: functional
How it was run: (§3)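 Broth microdilution MIC per CLSI in cation-adjusted Mueller Hinton broth, made fresh and held at 4 °C before testing. Medium supplemented with lysed horse blood where appropriate. Compound stocks prepared and serially diluted in sterile deionized water. Runs were accepted against QC ranges for comparator antibiotics and ATCC QC strains.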

Enterococcus faecalis = assay: Antibacterial activity against tet(M) tetracycline-resistant Enterococcus faecalis 327 assessed as bacterial growth inhibition by susceptibility testing assay; type: functional; how it was run: as §1
Burkholderia cenocepacia = assay: Antibacterial activity against Burkholderia cenocepacia 240 assessed as bacterial growth inhibition by susceptibility testing assay; type: functional
How it was run: (§4)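 Medium supplemented with lysed horse blood where appropriate. Compound stocks prepared and serially diluted in sterile deionized water. Runs were accepted against QC ranges for comparator antibiotics and ATCC QC strains.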

Klebsiella pneumoniae = assay: Antibacterial activity against Klebsiella pneumoniae 457 harboring CTX-M-15 gene assessed as bacterial growth inhibition by susceptibility testing assay; type: functional; how it was run: as §1
Enterobacter cloacae = assay: Antibacterial activity against tet(A) tetracycline-resistant Enterobacter cloacae 603 assessed as bacterial growth inhibition by susceptibility testing assay; type: functional; how it was run: as §1
Pseudomonas aeruginosa [6] = assay: Antibacterial activity against Pseudomonas aeruginosa 694 assessed as bacterial growth inhibition by susceptibility testing assay; type: functional; how it was run: as §3
Escherichia coli [7] = assay: Antibacterial activity against tet(A) tetracycline-resistant Escherichia coli 155 assessed as bacterial growth inhibition by susceptibility testing assay; type: functional; how it was run: as §1
Staphylococcus aureus [8] = assay: Antibacterial activity against tet(K) tetracycline-resistant Staphylococcus aureus 158 assessed as bacterial growth inhibition by susceptibility testing assay; type: functional
Pseudomonas aeruginosa [9] = assay: Ratio of tetracycline IC50 to compound IC50 for antitranslational activity in Pseudomonas aeruginosa 555 BAA-47 by in vitro coupled transcription/translation assay; type: functional
Proteus mirabilis = assay: Antibacterial activity against Proteus mirabilis 385 assessed as bacterial growth inhibition by susceptibility testing assay; type: functional; how it was run: as §3
Pseudomonas aeruginosa [10] = assay: Antitranslational activity in Pseudomonas aeruginosa 555 BAA-47 assessed as ribosomal inhibition by in vitro coupled transcription/translation assay; type: functional
How it was run: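 P. aeruginosa coupled transcription/translation reactions with a luciferase reporter, run 60 min at 37 °C. Reactions were stopped on ice for 5 min, then luciferase substrate was added and luminescence read. Percent luminescence was plotted against inhibitor concentration, and 50% inhibition versus untreated controls was taken as the IC50.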

Escherichia coli [11] = assay: Antibacterial activity against Escherichia coli 107 ATCC 25922 assessed as bacterial growth inhibition by susceptibility testing assay; type: functional; how it was run: as §3
Acinetobacter baumannii = assay: Antibacterial activity against tet(B) tetracycline-resistant Acinetobacter baumannii 250 assessed as bacterial growth inhibition by susceptibility testing assay; type: functional; how it was run: as §1
Staphylococcus aureus [12] = assay: Antibacterial activity against methicillin-resistant, tet(M) tetracycline-resistant Staphylococcus aureus 161 assessed as bacterial growth inhibition by susceptibility testing assay; type: functional; how it was run: as §1
Staphylococcus aureus [13] = assay: Antibacterial activity against Staphylococcus aureus 101 ATCC 29213 assessed as bacterial growth inhibition by susceptibility testing assay; type: functional; how it was run: as §3
Streptococcus pneumoniae = assay: Antibacterial activity against tet(M) tetracycline-resistant Streptococcus pneumoniae 160 assessed as bacterial growth inhibition by susceptibility testing assay; type: functional
[14] = test system: Stenotrophomonas maltophilia; assay: Antibacterial activity against Stenotrophomonas maltophilia 256 assessed as bacterial growth inhibition by susceptibility testing assay; type: functional; how it was run: as §4
[15] = Enterococcus faecium, 404, read-out: MIC
[16] = Pseudomonas aeruginosa, 555 BAA-47, read-out: MIC
[17] = Enterococcus faecalis, 327, read-out: MIC
[18] = Burkholderia cenocepacia, 240, read-out: MIC
[19] = Klebsiella pneumoniae, 457, read-out: MIC
[20] = Enterobacter cloacae, 603, read-out: MIC
[21] = Escherichia coli, 155, read-out: MIC
[22] = Staphylococcus aureus, 158, read-out: MIC
[23] = Proteus mirabilis, 385, read-out: MIC
[24] = Escherichia coli, 107 ATCC 25922, read-out: MIC
[25] = Acinetobacter baumannii, 250, read-out: MIC
[26] = Staphylococcus aureus, 161, read-out: MIC
[27] = Staphylococcus aureus, 101 ATCC 29213, read-out: MIC
[28] = Streptococcus pneumoniae, 160, read-out: MIC
[29] = Stenotrophomonas maltophilia, 256, read-out: MIC

Structure (SMILES) | log10CFU/g (Pseudomonas aeruginosa [1]) | MIC (Pseudomonas aeruginosa [2]) [µg/mL] | MIC (Enterococcus faecium; [15]) [µg/mL] | MIC (Pseudomonas aeruginosa [5]; [16]) [µg/mL] | MIC (Enterococcus faecalis; [17]) [µg/mL] | MIC (Burkholderia cenocepacia; [18]) [µg/mL] | MIC (Klebsiella pneumoniae; [19]) [µg/mL] | MIC (Enterobacter cloacae; [20]) [µg/mL] | MIC (Escherichia coli [7]; [21]) [µg/mL] | MIC (Staphylococcus aureus [8]; [22]) [µg/mL] | MIC (Proteus mirabilis; [23]) [µg/mL] | MIC (Escherichia coli [11]; [24]) [µg/mL] | MIC (Acinetobacter baumannii; [25]) [µg/mL] | MIC (Staphylococcus aureus [12]; [26]) [µg/mL] | MIC (Staphylococcus aureus [13]; [27]) [µg/mL] | MIC (Streptococcus pneumoniae; [28]) [µg/mL] | MIC [14, 29] [µg/mL] | also measured
C[C@@H](O)[C@H]1C(=O)N2C(C(=O)O)=C(S[C@@H]3CN[C@H](C(=O)N(C)C)C3)[C@H](C)[C@H]12 [MEROPENEM] | 2 | 4 (≈ 10.4 µM) |  |  |  |  |  |  |  |  |  |  |  |  |  |  |  | 
CN(C)[C@@H]1C(O)=C(C(N)=O)C(=O)[C@@]2(O)C(O)=C3C(=O)c4c(O)c5c(c(F)c4C[C@H]3C[C@@H]12)[C@@H]1[C@@H](CCN1C)CN5 (stereo in doubt; 10c) [listing 1 of 2 here] |  |  |  |  |  |  |  |  |  |  |  |  |  |  |  |  |  | inhibition (Pseudomonas aeruginosa [3]): Dose-dependent effect
C[C@H]1COc2c(N3CCN(C)CC3)c(F)cc3c(=O)c(C(=O)O)cn1c23.C[C@H]1COc2c(N3CCN(C)CC3)c(F)cc3c(=O)c(C(=O)O)cn1c23.O [LEVOFLOXACIN] |  |  |  |  |  |  |  |  |  |  |  |  |  |  |  |  |  | log10CFU/g (Pseudomonas aeruginosa [4]): 4.5
CN(C)[C@@H]1C(O)=C(C(N)=O)C(=O)[C@@]2(O)C(O)=C3C(=O)c4c(O)c5c(c(F)c4C[C@H]3C[C@@H]12)[C@@H]1[C@@H](CCN1C)CN5 (stereo in doubt; 10c) [listing 2 of 2 here] | 4 | 4 (≈ 7.37 µM) |  |  |  |  |  |  |  |  |  |  |  |  |  |  |  | MIC (Enterococcus faecium): 0.0625 µg/mL (≈ 0.115 µM); MIC (Pseudomonas aeruginosa [5]): 4 µg/mL (≈ 7.37 µM); MIC (Enterococcus faecalis): 0.125 µg/mL (≈ 0.23 µM); MIC (Burkholderia cenocepacia): 8 µg/mL (≈ 14.7 µM); MIC (Klebsiella pneumoniae): 0.5 µg/mL (≈ 0.922 µM); MIC (Enterobacter cloacae): 0.5 µg/mL (≈ 0.922 µM); MIC (Pseudomonas aeruginosa [6]): 8 µg/mL (≈ 14.7 µM); MIC (Escherichia coli [7]): 0.5 µg/mL (≈ 0.922 µM); MIC (Staphylococcus aureus [8]): 0.0625 µg/mL (≈ 0.115 µM); Ratio IC50 (Pseudomonas aeruginosa [9]): 10; MIC (Proteus mirabilis): 0.5 µg/mL (≈ 0.922 µM); IC50 (Pseudomonas aeruginosa [10]): 0.21 µM; MIC (Escherichia coli [11]): 0.0625 µg/mL (≈ 0.115 µM); MIC (Acinetobacter baumannii): 2 µg/mL (≈ 3.69 µM); MIC (Staphylococcus aureus [12]): 0.5 µg/mL (≈ 0.922 µM); MIC (Staphylococcus aureus [13]): 0.25 µg/mL (≈ 0.461 µM); MIC (Streptococcus pneumoniae): <=0.0156 ug ml-1; MIC [14]: 1 µg/mL (≈ 1.84 µM)
CN(C)[C@@H]1C(O)=C(C(N)=O)C(=O)[C@@]2(O)C(O)=C3C(=O)c4c(O)c5c(c(F)c4C[C@H]3C[C@@H]12)[C@H]1N(C)CC[C@@]1(C)CN5 |  |  | 4 (≈ 7.19 µM) | 32 (≈ 57.5 µM) | 8 (≈ 14.4 µM) | 32 (≈ 57.5 µM) | 4 (≈ 7.19 µM) | 4 (≈ 7.19 µM) | 2 (≈ 3.59 µM) | 0.125 (≈ 0.225 µM) | 8 (≈ 14.4 µM) | 0.25 (≈ 0.449 µM) | 8 (≈ 14.4 µM) | 8 (≈ 14.4 µM) | 0.5 (≈ 0.898 µM) | 0.25 (≈ 0.449 µM) | 2 (≈ 3.59 µM) | 
CC1C[C@H]2CNc3c(O)c4c(c(OC(F)(F)F)c3[C@H]2N1C)C[C@H]1C[C@H]2[C@H](N(C)C)C(O)=C(C(N)=O)C(=O)[C@@]2(O)C(O)=C1C4=O (stereo partly specified) |  |  | 0.0312 (≈ 0.0501 µM) | 8 (≈ 12.8 µM) | ≤ 0.0156 | 16 (≈ 25.7 µM) | 2 (≈ 3.21 µM) | 2 (≈ 3.21 µM) | 0.0625 (≈ 0.1 µM) | ≤ 0.0156 | 2 (≈ 3.21 µM) | ≤ 0.0156 | 1 (≈ 1.61 µM) | 0.0312 (≈ 0.0501 µM) | 0.0312 (≈ 0.0501 µM) | ≤ 0.0156 | 0.25 (≈ 0.402 µM) | 
NCC[C@H](O)C(=O)N[C@@H]1C[C@H](N)[C@@H](O[C@H]2O[C@H](CN)[C@@H](O)[C@H](O)[C@H]2O)[C@H](O)[C@H]1O[C@H]1O[C@H](CO)[C@@H](O)[C@H](N)[C@H]1O [AMIKACIN] | 2 | 1 (≈ 1.71 µM) |  |  |  |  |  |  |  |  |  |  |  |  |  |  |  | 
CN(C)c1cc(NC(=O)CNC(C)(C)C)c(O)c2c1C[C@H]1C[C@H]3[C@H](N(C)C)C(O)=C(C(N)=O)C(=O)[C@@]3(O)C(O)=C1C2=O [TIGECYCLINE] |  |  | 0.0312 (≈ 0.0533 µM) | 16 (≈ 27.3 µM) | 0.125 (≈ 0.213 µM) | 16 (≈ 27.3 µM) | 1 (≈ 1.71 µM) | 4 (≈ 6.83 µM) | 1 (≈ 1.71 µM) | 0.125 (≈ 0.213 µM) | 4 (≈ 6.83 µM) | 0.125 (≈ 0.213 µM) | 8 (≈ 13.7 µM) | 0.125 (≈ 0.213 µM) | 0.0625 (≈ 0.107 µM) | 0.0156 (≈ 0.0266 µM) | 2 (≈ 3.41 µM) | 
CC(=O)N(C)CCN1CCC2CNc3c(O)c4c(c(F)c3C21)C[C@H]1C[C@H]2[C@H](N(C)C)C(O)=C(C(N)=O)C(=O)[C@@]2(O)C(O)=C1C4=O (mixture of isomers) |  |  | 32 | > 32 | > 32 | > 32 | > 32 | > 32 | 32 | 1 | > 32 | 8 | > 32 | > 32 | 4 | 4 | > 32 | 
